Key:
MOLT-4 = assay: Tested for cytotoxicity in Molt-4 cells by XTT assay; format: functional, cell-based; conditions: Homo sapiens
Procedure, shortened: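 Molt-4 cells plated at 3×10^4 cells/well with compound; on day 7 XTT conversion to formazan measured, with trypan blue microscopic examination also used; IC50 derived.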

[1] = target: Human immunodeficiency virus type 1 reverse transcriptase (Human immunodeficiency virus 1, UniProt Q72547); assay: Inhibitory concentration against HIV-1 reverse transcriptase in scintillation proximity assay
Procedure, shortened: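 Recombinant purified HIV-1 RT (2 nM) with 39 nM 50-mer RNA template annealed to biotinylated 17-mer DNA primer; 75 nM dATP, dCTP, dGTP and [3H]TTP. Buffer 50 mM Tris-HCl pH 8.0, 80 mM KCl, 10 mM MgCl2, 10 mM DTT, 0.012% CHAPS. Enzyme, template-primer and inhibitor (90 μM–0.01 nM) preincubated 15 min at 37 °C; reaction 10 min at 37 °C, EDTA stop, streptavidin scintillant beads, scintillation counting.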

[2] = tested on: Human immunodeficiency virus 1; assay: Anti-HIV activity against HIV-1 in Molt-4 cells using 7-day infective assay; format: functional, organism-based; conditions: Human immunodeficiency virus 1, MOLT-4, 168 h
Procedure, shortened: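 Molt-4 cells (3×10^4) infected with 50 tissue culture infectious doses of HIV-1; compound added day 0, cultures refed days 1 and 4 with medium containing compound at initial concentration. On day 7 cells spun down and supernatant RT quantified by microassay; IC50 from RT quantitation.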

[3] = Selectivity index is the ratio of cytotoxicity in Molt-4 cells and anti-HIV- IC50; format: functional
Procedure, shortened: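 Selectivity index = cytotoxicity IC50 (XTT, Molt-4, day 7) divided by anti-HIV IC50 (RT quantitation in supernatant 7 days after HIV-1 infection of Molt-4 cells).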

[4] = target: Human immunodeficiency virus type 1 reverse transcriptase (Human immunodeficiency virus 1, UniProt Q72547, Y181C); assay: Inhibitory concentration against HIV-1 reverse transcriptase mutant (Tyr-181 to Cys)
Procedure, shortened: (§1)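 Scintillation proximity assay for RNA-dependent DNA polymerase activity of recombinant purified RT. The template is a 50-mer RNA annealed at its 5'-end to a biotinylated 17-mer DNA primer. Buffer is 50 mM Tris-HCl pH 8.0 with 80 mM KCl, 10 mM MgCl2, 10 mM DTT and 0.012% CHAPS. Final levels are 2 nM RT, 39 nM template-primer, 75 nM each dATP/dCTP/dGTP/[3H]TTP, and inhibitor serially diluted over 90 μM–0.01 nM. RT, template-primer and inhibitor are preincubated 15 min at 37 °C. The reaction runs 10 min at 37 °C and is stopped with EDTA. Incorporated label is captured on streptavidin scintillant beads and counted to give IC50.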

[5] = target: Human immunodeficiency virus type 1 reverse transcriptase (Human immunodeficiency virus 1, UniProt Q72547, Y181L); assay: Inhibitory concentration against HIV-1 reverse transcriptase mutant (Tyr-181 to Leu); procedure, shortened: as §1

Question: For `C[C@@H]1[C@H](O)c2c(c3c(c4c(-c5ccccc5)cc(=O)oc24)OC(C)(C)C=C3)O[C@@H]1C`, which IC50 (MOLT-4) is on record?
Answer: 33 µM

Question: What about the IC50 [1] of the same molecule?
Answer: 30 µM

Question: For `C[C@H]1Oc2c3c(c(/C(=C\C(=O)O)c4ccccc4)c(O)c2C(=O)[C@@H]1C)OC(C)(C)C=C3`, which IC50 [1] is on record?
Answer: > 100 µM

Question: Which IC50 [1] does the source give for `CC(=O)O[C@H]1c2c(c3c(c4c(-c5ccccc5)cc(=O)oc24)OC(C)(C)C=C3)O[C@H](C)[C@H]1C` here?
Answer: > 100 µM

Question: With `CC(=O)O[C@@H]1c2c(c3c(c4c(-c5ccccc5)cc(=O)oc24)OC(C)(C)C=C3)O[C@H](C)[C@H]1C` as the molecule, how does the IC50 [1] read?
Answer: 0.72 µM

Question: With `C[C@@H]1C(=O)c2c(O)c(/C(=C\C(=O)O)c3ccccc3)c3c(c2O[C@@H]1C)C=CC(C)(C)O3` as the molecule, how does the IC50 [1] read?
Answer: > 100 µM

Question: With `CC1=Cc2c(c3c(c4c(-c5ccccc5)cc(=O)oc24)OC(C)(C)C=C3)O[C@@H]1C` as the molecule, how does the IC50 [1] read?
Answer: 9 µM

Question: With `CC(C)=CCN1Cc2cc(Cl)cc3[nH]c(=S)n(c23)C[C@@H]1C` as the molecule, how does the IC50 [2] read?
Answer: 0.19 µM

Question: And the IC50 (MOLT-4)?
Answer: 19 µM

Question: What about the IC50 [1] of the same molecule?
Answer: 0.7 µM

Question: What about the Selectivity index [3] of the same molecule?
Answer: 100

Question: Which IC50 [1] does the source give for `C[C@@H]1[C@H](C(=O)c2ccc(Br)cc2)c2c(c3c(c4c(-c5ccccc5)cc(=O)oc24)OC(C)(C)C=C3)O[C@@H]1C` here?
Answer: 46 µM

Question: Which results are given for `C[C@H]1Oc2c3c(c4c(-c5ccccc5)cc(=O)oc4c2C(=O)[C@@H]1C)OC(C)(C)C=C3`?
Answer: IC50 (MOLT-4): 18 µM; IC50 [1]: 10 µM

Question: With `C[C@@H]1C(=O)c2c(c3c(c4c(-c5ccccc5)cc(=O)oc24)OC(C)(C)C=C3)O[C@@H]1C` as the molecule, how does the IC50 (MOLT-4) read?
Answer: 6.2 µM

Question: And the IC50 [1]?
Answer: 100 µM

Question: Which IC50 [2] does the source give for `C[C@H]1[C@H](O)c2c(c3c(c4c(-c5ccccc5)cc(=O)oc24)OC(C)(C)C=C3)O[C@@H]1C` here?
Answer: 1.4 µM

Question: And the IC50 (MOLT-4)?
Answer: 55 µM

Question: What about the IC50 [1] of the same molecule?
Answer: 0.038 µM

Question: What about the IC50 [4] of the same molecule?
Answer: 0.16 µM

Question: What about the IC50 [5] of the same molecule?
Answer: 0.41 µM

Question: And the Selectivity index [3]?
Answer: 39

Question: With `C[C@H]1[C@@H](C)Oc2c3c(c4c(-c5ccccc5)cc(=O)oc4c2[C@@H]1O)OC(C)(C)C=C3` as the molecule, how does the IC50 (MOLT-4) read?
Answer: 15 µM

Question: And the IC50 [1]?
Answer: 11 µM

Question: For `C[C@@H]1[C@@H](C)Oc2c3c(c4c(-c5ccccc5)cc(=O)oc4c2[C@@H]1O)OC(C)(C)C=C3`, which IC50 [2] is on record?
Answer: 1.6 µM

Question: And the IC50 (MOLT-4)?
Answer: 25 µM

Question: What about the IC50 [1] of the same molecule?
Answer: 0.13 µM

Question: And the Selectivity index [3]?
Answer: 16

Question: Which IC50 [1] does the source give for `CC1[C@H](O)c2c(c3c(c4c(-c5ccccc5)cc(=O)oc24)O[C@@H]2[C@H]3C2(C)C)O[C@@H]1C` (single isomer, unassigned) here?
Answer: > 100 µM

Question: Which IC50 [1] does the source give for `CC1[C@H](O)c2c(c3c(c4c(-c5ccccc5)cc(=O)oc24)O[C@H]2[C@@H]3C2(C)C)O[C@@H]1C` (single isomer, unassigned) here?
Answer: 70 µM

From ChEMBL document CHEMBL1126563, “The inophyllums, novel inhibitors of HIV-1 reverse transcriptase isolated from the Malaysian tree, Calophyllum inophyllum Linn” (J Med Chem, 1993)
